According to ChEMBL document CHEMBL1124764, “Cytotoxicity and antitumor activity of some tetrahedral bis(diphosphino)gold(I) chelates” (J Med Chem, 1990):

Legend:
P388 [1] = test: In vivo maximally tolerated dose for B6D2F1 mice on an ip P388 leukemia every day for 5 days regimen; type: functional, organism-based; settings: Mus musculus
Method in brief: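 B6D2F1 mice inoculated ip with 10⁶ P388 leukemia cells. Complex in DMA or ethanol plus saline, with Cremophor-EL if needed, 0.5 mL, freshly made. Given ip days 1–5 starting 24 h after inoculation, at five log-spaced doses to find the MTD. Groups of six; untreated and cisplatin controls. Mortality checked daily for 45 days; end points MST and ILS.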

P388 [2] = test: In vivo maximum increase in lifespan produced in mice bearing ip P388 leukemia; type: functional, organism-based; settings: Mus musculus
Method in brief: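 B6D2F1 mice were inoculated ip with 10⁶ P388 leukemia cells. Complexes in DMA or ethanol plus saline (Cremophor-EL if precipitating) were given ip in 0.5 mL on days 1–5, starting 24 h after inoculation, at five log-spaced doses. Untreated and cisplatin controls were included. Mice were monitored daily for 45 days. ILS = % increase in median survival versus untreated controls, at MTD; >30% counted as active.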

B16 [3] = test: In vitro concentration which inhibits cloning efficiency of B16 melanoma cells by 50% on a 2-h exposure was determined.; type: functional, cell-based, Mus musculus
Method in brief: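 Clonogenic assay with B16 melanoma cells grown in monolayer culture. Cells were exposed to drug for 2 h, either in medium containing 10% fetal calf serum or in serum-free medium, and then cloned. IC50 is the concentration cutting cloning efficiency by 50%.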

M5076 = test: In vivo maximum increase in lifespan produced in mice bearing M5076 reticulum cell sarcoma implanted tumor; type: functional; settings: Mus musculus
Method in brief: (§1)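 M5076 sarcoma or B16 melanoma was maintained by serial transplantation in syngeneic mice and implanted ip. B6D2F1 mice received complexes ip daily for 10 days at five log-spaced doses encompassing the MTD. Activity was scored as increase in median lifespan versus untreated controls, at MTD; >25% ILS counted as active.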

Mus musculus = test: In vivo maximally tolerated dose for B6D2F mice on an every day ip for 10 days regimen.; type: functional, organism-based
Method in brief: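 B6D2F1 mice with ip-implanted M5076 reticulum cell sarcoma or B16 melanoma, kept by serial transplant in syngeneic mice. Complex dissolved in minimal DMA or ethanol plus equal saline, with Cremophor-EL if it precipitated. Made just before use and given ip daily for 10 days at five log-spaced doses spanning the MTD. Activity judged by median lifespan prolongation.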

B16 [4] = test: (§2) In vivo maximum increase in lifespan produced in mice bearing ip B16 melanoma implanted tumor; type: functional, organism-based; settings: Mus musculus; method in brief: as §1
[5] = as §2; type: organism-based; method in brief: as §1

| Substance | MTD (uM day-1 kg-1) (P388 [1]) | ILS (P388 [2]) [%] | IC50 (B16 [3]) [µM] | ILS (M5076) [%] | MTD (uM day-1 kg-1) (Mus musculus) | ILS (B16 [4]) [%] | ILS [5] [%] |
| --- | --- | --- | --- | --- | --- | --- | --- |
| Bis [1,2-bis(diphenylphosphino)ethane] gold (I) 2-hydroxy-1-ethane sulphonate | 2 | 78 |  |  |  |  |  |
| Bis [1,2-bis(diphenylphosphino)ethane] gold (I) Bromide Hydrate | 2 | 83 |  |  |  |  |  |
| Bis [1,2-bis(diphenylphosphino)ethane] gold (I) Chloride Hydrate [listing 1 of 2 here] |  |  | 4.5 |  |  |  |  |
| Bis [1,2-bis(diphenylphosphino)ethane] gold (I) Chloride Hydrate [listing 2 of 2 here] | 3 | 83 |  | 57 | 2 | 38 |  |
| Bis [1,2-bis(diphenylphosphino)ethane] gold (I) Iodide Hydrate | 2 | 150 |  | 52 | 2 |  |  |
| Bis [1,2-bis(diphenylphosphino)ethane] gold (I) Methanesulfonate | 2 | 81 |  |  |  |  |  |
| Bis [1,2-bis(diphenylphosphino)ethane] gold (I) Nitrate [listing 1 of 2 here] |  |  | 4 |  |  |  |  |
| Bis [1,2-bis(diphenylphosphino)ethane] gold (I) Nitrate [listing 2 of 2 here] | 3 | 90 |  |  |  |  |  |
| Bis [1,2-bis(diphenylphosphino)ethene] gold (I) Chloride [listing 1 of 2 here] |  |  | 2 |  |  |  |  |
| Bis [1,2-bis(diphenylphosphino)ethene] gold (I) Chloride [listing 2 of 2 here] | 2 | 92 |  | 69 | 2 |  | 35 |
| Bis [1,2-bis(diphenylphosphino)propane] gold (I) Chloride [listing 1 of 2 here] |  |  | 0.6 |  |  |  |  |
| Bis [1,2-bis(diphenylphosphino)propane] gold (I) Chloride [listing 2 of 2 here] | 3 | 89 |  | 116 | 2 |  | 34 |
| Bis [1,2-bis(dipyridine-2-ylphosphino)ethane] gold (I) Chloride Hydrate; chloride | 8 | 75 |  |  | 8 |  | 43 |
| Bis [1,2-bis(dipyridine-4-ylphosphino)ethane] gold (I) Chloride Hydrate; chloride | 6 |  |  |  | 4 |  |  |
| Bis [1,2-bis[bis(3-fluorophenyl)phosphino)ethane] gold (I) Chloride | 10 | 55 |  |  |  |  |  |
| Bis [1,2-bis[bis(4-fluorophenyl)phosphino)ethane] gold (I) Chloride | 3 | 50 |  |  |  |  |  |
| Bis [1,2-bis[bis(5-H-dibenzophospholyl)ethane] gold (I) Nitrate | 4 | 61 |  |  |  |  |  |
| Bis [1-dipphenyl,2-phenylmethylphosphino)ethane] gold (I) Chloride Hydrate; chloride | 3 | 65 |  |  | 2 |  |  |
| Bis [(1-diphenylphosphino, 2-diethyl) ethane] gold (I) Chloride [listing 1 of 2 here] |  |  | 5 |  |  |  |  |
| Bis [(1-diphenylphosphino, 2-diethyl) ethane] gold (I) Chloride [listing 2 of 2 here] | 4 | 54 |  | 46 | 2 |  |  |
| CISPLATIN | 7 | 125 |  | 103 | 5 |  | 75 |
